# Measured values as given in ChEMBL document CHEMBL4138261, “SAR Studies of Indole-5-propanoic Acid Derivatives To Develop Novel GPR40 Agonists” (ACS Med Chem Lett, 2017).
# Activity calls are given as the source filed them.
# Legend:
# [1] = molecular target: T1, Peroxisome proliferator-activated receptor gamma (Homo sapiens) (UniProt P37231); assay: Transactivation of human PPARgamma expressed in CHO cells at 10 uM after 24 hrs by luciferase reporter gene assay relative to rosiglitazone; format: cell-based
# T1 sequence (whole entry): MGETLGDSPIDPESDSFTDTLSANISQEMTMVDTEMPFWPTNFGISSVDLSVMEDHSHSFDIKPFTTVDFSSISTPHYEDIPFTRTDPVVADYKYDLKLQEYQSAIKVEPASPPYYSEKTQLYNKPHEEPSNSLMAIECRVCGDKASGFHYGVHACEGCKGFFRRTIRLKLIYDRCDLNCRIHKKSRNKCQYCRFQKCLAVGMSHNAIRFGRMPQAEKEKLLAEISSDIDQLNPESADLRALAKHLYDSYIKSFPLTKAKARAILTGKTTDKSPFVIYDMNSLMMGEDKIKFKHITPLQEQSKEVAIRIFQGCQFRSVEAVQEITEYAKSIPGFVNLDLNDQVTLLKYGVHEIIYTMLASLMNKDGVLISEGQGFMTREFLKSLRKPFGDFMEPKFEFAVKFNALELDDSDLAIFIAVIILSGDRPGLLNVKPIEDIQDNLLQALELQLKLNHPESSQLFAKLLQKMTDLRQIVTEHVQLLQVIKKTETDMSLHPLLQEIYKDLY
# Method in brief: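 Luciferase reporter transactivation assay for PPARγ; compounds tested at 10 μM; activity expressed as percent of 1 μM rosiglitazone; no activity defined as >25 μM.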
# [2] = molecular target: Free fatty acid receptor 1 (Homo sapiens, UniProt O14842); assay: Agonist activity at human GPR40 expressed in CHO cells after 24 hrs by NFAT-luciferase reporter gene assay; format: functional, cell-based
# Sequence of Free fatty acid receptor 1 (O14842 whole entry): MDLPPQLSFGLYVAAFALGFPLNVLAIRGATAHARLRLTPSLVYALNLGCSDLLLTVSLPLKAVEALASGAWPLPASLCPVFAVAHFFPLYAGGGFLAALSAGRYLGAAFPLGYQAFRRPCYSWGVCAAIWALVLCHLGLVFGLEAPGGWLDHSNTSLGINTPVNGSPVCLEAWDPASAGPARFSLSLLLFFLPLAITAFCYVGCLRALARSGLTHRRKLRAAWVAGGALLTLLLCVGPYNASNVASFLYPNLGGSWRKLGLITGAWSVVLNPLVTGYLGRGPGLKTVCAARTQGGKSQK
# [3] = molecular target: T2, Peroxisome proliferator-activated receptor gamma (Homo sapiens, UniProt P37231); assay: Transactivation of human PPARgamma expressed in CHO cells after 24 hrs by luciferase reporter gene assay; format: cell-based
# T2 sequence (P37231 whole entry): T1 sequence (whole entry)
# [4] = molecular target: Free fatty acid receptor 1 (Mus musculus) (UniProt Q76JU9); assay: Agonist activity at GPR40 in mouse MIN6 cells assessed as increase in 17 mM glucose-stimulated insulin secretion at 1 and 10 uM after 2 hrs by ELISA relative to glucose; format: functional, cell-based
# Sequence of Free fatty acid receptor 1 (Mus musculus) (Q76JU9 whole entry): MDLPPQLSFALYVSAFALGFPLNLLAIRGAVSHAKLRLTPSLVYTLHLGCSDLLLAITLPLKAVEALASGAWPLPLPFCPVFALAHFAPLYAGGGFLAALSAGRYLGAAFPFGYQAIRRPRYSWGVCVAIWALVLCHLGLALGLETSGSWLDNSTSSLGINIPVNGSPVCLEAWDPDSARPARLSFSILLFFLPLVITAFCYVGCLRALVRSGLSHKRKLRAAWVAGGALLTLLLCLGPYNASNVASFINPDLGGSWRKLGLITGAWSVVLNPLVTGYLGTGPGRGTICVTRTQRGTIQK
# Method in brief: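 GSIS in MIN6 insulinoma cells stimulated with 17 mM glucose; insulin secretion compared with 17 mM glucose alone by Student's test (*p ≤ 0.05, **p ≤ 0.025, ***p ≤ 0.01).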
# [5] = Intrinsic clearance in human liver microsomes at 1 uM after 30 mins in presence of NADPH by UPLC-MS analysis; format: ADME, microsome; conditions: 0.5 h
# Method in brief: (§1)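 Liver microsomal stability; intrinsic clearance reported in μL/min/mg.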
# [6] = Intrinsic clearance in CD-1 mouse liver microsomes at 1 uM after 30 mins in presence of NADPH by UPLC-MS analysis; format: ADME, microsome; conditions: 0.5 h; method in brief: as §1
SMILES,Activity [1] [%],EC50 [2] [µM],other results
Cc1ncccc1-c1cc2cc(CCC(=O)O)ccc2[nH]1,64,> 25,EC50 [3]: 56.9 µM
Cc1cccc(-c2cc3cc(CCC(=O)O)ccc3[nH]2)c1,8,> 25,–
CCc1ccccc1-c1cc2cc(CCC(=O)O)ccc2[nH]1,7,1.8,–
COc1cccc(-c2cc3cc(CCC(=O)O)ccc3[nH]2)c1,5,> 25,–
O=C(O)CCc1ccc2[nH]c(-c3ccccc3)cc2c1,14,> 25,Activity [4]: inactive
O=C(O)CCc1ccc2[nH]c(-c3ccccc3OC(F)(F)F)cc2c1,2,1.02,–
O=C(O)CCc1ccc2[nH]c(-c3ccc(Cl)cc3)cc2c1,1,0.778,–
O=C(O)CCc1ccc2[nH]c(-c3ccccc3C(F)(F)F)cc2c1,8,1.31,–
Cc1ccc(-c2cc3cc(CCC(=O)O)ccc3[nH]2)cc1,4,> 25,–
O=C(O)CCc1ccc2[nH]c(-c3cccc(Br)c3)cc2c1,56,1.8,EC50 [3]: 236 µM
Cc1cc(OCCCS(C)(=O)=O)cc(C)c1-c1cccc(COc2ccc3c(c2)OC[C@H]3CC(=O)O)c1,–,–,fold change (FC) [4]: 1.7
O=C(O)CCc1ccc(NCc2cccc(Oc3ccccc3)c2)cc1 [GW9508],–,0.05,–
COc1ccc(-c2cc3cc(CCC(=O)O)ccc3[nH]2)cc1,5,> 25,–
O=C(O)CCc1ccc2[nH]c(-c3cccc(Cl)c3)cc2c1,101,0.0378,CLH [5]: 4.3 µL/min; fold change (FC) [4]: 1.7; CLH [6]: 11.3 µL/min; EC50 [3]: 2.4 µM

# More lines, main results first:
Activity [1] [%],EC50 [2] [µM],SMILES,other results
–,> 10,Cn1c(-c2ccccc2Br)cc2cc(CCC(=O)O)ccc21,–
0,> 25,COc1ccccc1-c1cc2cc(CCC(=O)O)ccc2[nH]1,–
–,> 10,Cn1c(-c2cccc(Cl)c2)cc2cc(CCC(=O)O)ccc21,–
3,1.21,O=C(O)CCc1ccc2[nH]c(-c3ccccc3F)cc2c1,–
4,0.447,Cc1ccccc1-c1cc2cc(CCC(=O)O)ccc2[nH]1,–
2,> 25,CC(C)c1ccccc1-c1cc2cc(CCC(=O)O)ccc2[nH]1,–
–,> 10,Cn1c(-c2ccc(Cl)cc2)cc2cc(CCC(=O)O)ccc21,–
4,0.0094,O=C(O)CCc1ccc2[nH]c(-c3ccccc3Br)cc2c1,CLH [5]: 7.1 µL/min; fold change (FC) [4]: 1.6; CLH [6]: 10.4 µL/min
1,0.0546 to 0.0586,O=C(O)CCc1ccc2[nH]c(-c3ccccc3Cl)cc2c1,CLH [5]: 9.2 µL/min; fold change (FC) [4]: 1.4; CLH [6]: 14.3 µL/min
